In ChEMBL document CHEMBL1155054, “Synthesis, biological evaluation and molecular modelling of N-heterocyclic dipeptide aldehydes as selective calpain inhibitors” (Bioorg Med Chem, 2008):
Activity calls are given as the source filed them. The rule behind the calls is not given here. Residues, ends and D or L forms follow the SMILES beside them. *: point of attachment. Cbz = O=C(OCc1ccccc1)*

Legend:
[1] = Inhibition of ovine CAPN2; set-up: species or system Ovis aries
How it was run: (§1)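 o-CAPN1 or o-CAPN2 partially purified from sheep lung by hydrophobic and ion-exchange chromatography, diluted in 20 mM MOPS, 2 mM EGTA, 2 mM EDTA, 0.5% β-mercaptoethanol pH 7.5. Substrate 0.0005% BODIPY-FL casein in 10 mM CaCl2; inhibitor in DMSO (2% total).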

[2] = Inhibition of ovine CAPN1; set-up: species or system Ovis aries; how it was run: as §1
[3] = biological target: T1, Calpain-2 catalytic subunit (Homo sapiens, UniProt P17655); test: Inhibition of human CAPN2
T1 sequence (P17655 whole entry): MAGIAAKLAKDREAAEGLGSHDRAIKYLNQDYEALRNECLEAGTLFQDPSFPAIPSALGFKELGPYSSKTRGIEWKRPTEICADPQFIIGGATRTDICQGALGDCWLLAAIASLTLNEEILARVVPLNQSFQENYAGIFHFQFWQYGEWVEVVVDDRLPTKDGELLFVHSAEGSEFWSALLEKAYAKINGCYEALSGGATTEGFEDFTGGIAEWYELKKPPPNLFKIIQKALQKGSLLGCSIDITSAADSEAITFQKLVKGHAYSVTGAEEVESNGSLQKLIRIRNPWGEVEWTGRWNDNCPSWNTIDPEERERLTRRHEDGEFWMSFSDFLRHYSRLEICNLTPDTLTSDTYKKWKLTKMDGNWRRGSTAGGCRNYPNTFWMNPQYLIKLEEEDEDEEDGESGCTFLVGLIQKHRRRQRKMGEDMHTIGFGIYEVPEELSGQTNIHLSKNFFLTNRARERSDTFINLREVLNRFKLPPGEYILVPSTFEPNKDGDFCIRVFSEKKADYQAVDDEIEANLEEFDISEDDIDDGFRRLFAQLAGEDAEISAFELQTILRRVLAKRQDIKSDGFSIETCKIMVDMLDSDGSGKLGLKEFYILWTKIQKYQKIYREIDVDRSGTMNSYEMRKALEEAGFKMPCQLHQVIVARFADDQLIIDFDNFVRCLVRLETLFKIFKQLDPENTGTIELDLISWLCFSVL

Lens of camera-type eye = test: Protection against calcium-induced cataract in ovine lens assessed as reduction in loss of transparency at 10 uM after 44 hrs relative to control; type: functional, tissue-based; settings: Ovis aries
[4] = biological target: T2, Calpain-2 catalytic subunit (Sus scrofa, UniProt P43367); test: Inhibition of pig CAPN2
T2 sequence (P43367 whole entry): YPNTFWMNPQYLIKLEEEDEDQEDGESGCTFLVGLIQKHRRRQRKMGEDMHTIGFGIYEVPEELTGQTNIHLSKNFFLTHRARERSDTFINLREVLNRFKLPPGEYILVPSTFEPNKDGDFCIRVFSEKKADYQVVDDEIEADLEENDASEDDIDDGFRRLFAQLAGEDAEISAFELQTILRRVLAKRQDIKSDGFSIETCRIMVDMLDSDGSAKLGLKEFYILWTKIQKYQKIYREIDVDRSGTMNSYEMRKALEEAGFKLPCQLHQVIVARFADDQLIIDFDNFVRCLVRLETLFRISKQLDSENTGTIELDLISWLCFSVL

[5] = biological target: T3, Calpain-1 catalytic subunit (Sus scrofa, UniProt P35750)
T3 sequence (P35750 whole entry): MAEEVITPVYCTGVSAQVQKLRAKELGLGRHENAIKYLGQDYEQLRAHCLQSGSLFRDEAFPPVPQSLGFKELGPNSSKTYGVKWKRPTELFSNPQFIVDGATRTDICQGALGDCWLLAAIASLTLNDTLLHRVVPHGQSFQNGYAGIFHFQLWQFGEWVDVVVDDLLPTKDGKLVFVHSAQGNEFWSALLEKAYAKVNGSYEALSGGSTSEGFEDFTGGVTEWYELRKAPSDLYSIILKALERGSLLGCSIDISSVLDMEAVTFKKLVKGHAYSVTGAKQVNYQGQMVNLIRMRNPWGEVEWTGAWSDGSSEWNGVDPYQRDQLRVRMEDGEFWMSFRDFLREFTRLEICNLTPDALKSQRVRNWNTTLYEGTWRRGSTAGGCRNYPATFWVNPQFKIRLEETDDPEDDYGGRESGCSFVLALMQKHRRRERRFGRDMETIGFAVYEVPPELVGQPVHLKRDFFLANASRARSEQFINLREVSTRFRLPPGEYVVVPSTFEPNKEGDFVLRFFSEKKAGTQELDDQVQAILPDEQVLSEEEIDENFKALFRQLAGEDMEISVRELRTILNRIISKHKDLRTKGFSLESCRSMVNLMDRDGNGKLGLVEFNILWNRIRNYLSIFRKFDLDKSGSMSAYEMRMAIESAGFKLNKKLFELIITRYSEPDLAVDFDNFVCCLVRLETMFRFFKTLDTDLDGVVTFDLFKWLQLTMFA

Row | IC50 [1] | IC50 [2] | Structure (SMILES) | also measured
1 | 100 nM | 530 nM | CC(C)C[C@@H](C=O)NC(=O)[C@@H](NC(=O)c1cc(C=O)c[nH]1)C(C)C | –
2 | 100 nM | 960 nM | CC(C)C[C@@H](C=O)NC(=O)[C@@H](NC(=O)c1ccc(C=O)o1)C(C)C | –
3 | – | – | CC(C)[C@H](NC(=O)OCc1ccccc1)C(=O)N[C@H](C=O)Cc1ccccc1 (Cbz-Val-Phe-aldehyde) | IC50 [3]: 350 nM
4 | 135 nM | 790 nM | CC(C)C[C@@H](C=O)NC(=O)[C@@H](NC(=O)c1ccco1)C(C)C | –
5 | 100 nM | 680 nM | CC(C)C[C@@H](C=O)NC(=O)[C@@H](NC(=O)c1cccs1)C(C)C | –
6 | 110 nM | 340 nM | Cc1ccc(C(=O)N[C@H](C(=O)N[C@H](C=O)CC(C)C)C(C)C)[nH]1 | –
7 | 25 nM | 290 nM | CC(C)C[C@@H](C=O)NC(=O)[C@@H](NC(=O)c1ccc(C=O)[nH]1)C(C)C | Activity (Lens of camera-type eye): Active
8 | 140 nM | 290 nM | COC(=O)c1ccc(C(=O)N[C@H](C(=O)N[C@H](C=O)CC(C)C)C(C)C)[nH]1 | –
9 | 150 nM | 150 nM | CC(C)C[C@@H](C=O)NC(=O)[C@@H](NC(=O)c1ccc(C=O)n1C)C(C)C | –
10 | 315 nM | 650 nM | CC(C)C[C@@H](C=O)NC(=O)[C@@H](NC(=O)c1ccc[nH]1)C(C)C | –
11 | 85 nM | 440 nM | CC(C)C[C@@H](C=O)NC(=O)[C@@H](NC(=O)c1ccc(C=O)s1)C(C)C | –
12 | – | – | CC(C)C[C@@H](C=O)NC(=O)[C@@H](NS(=O)(=O)c1ccc(F)cc1)C(C)C | IC50 [4]: 78 nM; IC50 [5]: 7.5 nM
